Calls of active or inactive are those of the source. No cut-off for these calls is given here.
Columns and labels:
Rattus norvegicus [1] = assay: Neurotoxicity in rat assessed as neurological deficit at 30 mg/kg, po after 0.25 hrs […]; assay type: toxicity, organism-based; set-up: dose 30 mg/kg, route oral; conditions: in vivo
Procedure, shortened: (§1)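 Rats given the compound, suspended in 0.5% methylcellulose, by the stated route and dose. Neurological deficit was recorded at the listed times as ataxia and loss of placing response and muscle tone. Reported as number of rats showing toxicity/number tested.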

Mus musculus [2] = assay: Anticonvulsant activity against subcutaneous pentylenetetrazole-induced seizures in mouse at 100 mg/kg, ip after 0.5 hrs; assay type: functional, organism-based; set-up: dose 100 mg/kg
Procedure, shortened: (§2)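 Phase I screen in mice. Compound given ip as a suspension in 0.5% methylcellulose, read at 30 min and 4 h. Pentylenetetrazole 85 mg/kg in 0.9% NaCl was injected sc into the posterior midline and animals watched ≥30 min. Protection meant no clonic spasm lasting ≥5 s. Groups of 1–8 animals; result is protected/tested.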

Mus musculus [3] = assay: Anticonvulsant activity in mouse assessed as protection against maximal electric shock-induced seizures at 300 mg/kg, ip after 0.5 hrs; assay type: functional, organism-based; set-up: dose 300 mg/kg
Procedure, shortened: (§3)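 Phase I maximal electroshock screen in mice. Compound given ip as a suspension in 0.5% methylcellulose at 30, 100 or 300 mg/kg, tested at 30 min and 4 h. Small groups (1–8); result is number protected/number tested.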

Mus musculus [4] = assay: Anticonvulsant activity in mouse assessed as protection against maximal electric shock-induced seizures at 100 mg/kg, ip after 0.5 hrs; assay type: functional, organism-based; set-up: dose 100 mg/kg; procedure, shortened: as §3
Mus musculus [5] = assay: Neurotoxicity in mouse assessed as inability to maintain equilibrium on rotarod at 100 mg/kg, ip after 4 hrs by rotarod test; assay type: toxicity, organism-based; set-up: dose 100 mg/kg, route intraperitoneal; conditions: in vivo
Procedure, shortened: (§4)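 Drug given ip to mice as a suspension in 0.5% methylcellulose. At the stated time after dosing, each mouse was placed on a 1 inch knurled rod turning at 6 rpm. Neurotoxicity = inability to stay balanced at least 1 min in each of three trials. Scored as animals toxic/animals tested in small groups.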

Mus musculus [6] = assay: Anticonvulsant activity in mouse assessed as protection against maximal electric shock-induced seizures at 30 mg/kg, ip after 4 hrs; assay type: functional, organism-based; set-up: dose 30 mg/kg; procedure, shortened: as §3
Rattus norvegicus [7] = assay: Neurotoxicity in rat assessed as neurological deficit at 30 mg/kg, po after 2 hrs […]; assay type: toxicity, organism-based; set-up: dose 30 mg/kg, route oral; conditions: in vivo; procedure, shortened: as §1
Mus musculus [8] = assay: Anticonvulsant activity against subcutaneous pentylenetetrazole-induced seizures in mouse at 300 mg/kg, ip after 4 hrs; assay type: functional, organism-based; set-up: dose 300 mg/kg; procedure, shortened: as §2
Mus musculus [9] = assay: Anticonvulsant activity against subcutaneous pentylenetetrazole-induced seizures in mouse at 300 mg/kg, ip after 0.5 hrs; assay type: functional, organism-based; set-up: dose 300 mg/kg; procedure, shortened: as §2
Rattus norvegicus [10] = assay: Neurotoxicity in rat assessed as neurological deficit at 30 mg/kg, po after 4 hrs by rotarod test; assay type: toxicity, organism-based; set-up: dose 30 mg/kg, route oral; conditions: in vivo; procedure, shortened: as §1
Mus musculus [11] = assay: Anticonvulsant activity in mouse assessed as protection against maximal electric shock-induced seizures at 100 mg/kg, ip after 4 hrs; assay type: functional, organism-based; set-up: dose 100 mg/kg; procedure, shortened: as §3
Mus musculus [12] = assay: Anticonvulsant activity in mouse assessed as protection against maximal electric shock-induced seizures at 30 mg/kg, ip after 0.5 hrs; assay type: functional, organism-based; set-up: dose 30 mg/kg; procedure, shortened: as §3
Rattus norvegicus [13] = assay: Neurotoxicity in rat assessed as neurological deficit at 30 mg/kg, po after 0.5 hrs […]; assay type: toxicity, organism-based; set-up: dose 30 mg/kg, route oral; conditions: in vivo; procedure, shortened: as §1
Mus musculus [14] = assay: Neurotoxicity in mouse assessed as inability to maintain equilibrium on rotarod at 30 mg/kg, ip after 0.5 hrs by rotarod test; assay type: toxicity, organism-based; set-up: dose 30 mg/kg, route intraperitoneal; conditions: in vivo; procedure, shortened: as §4
Mus musculus [15] = assay: Neurotoxicity in mouse assessed as inability to maintain equilibrium on rotarod at 300 mg/kg, ip after 4 hrs by rotarod test; assay type: toxicity, organism-based; set-up: dose 300 mg/kg, route intraperitoneal; conditions: in vivo; procedure, shortened: as §4
Mus musculus [16] = assay: Anticonvulsant activity in mouse assessed as protection against maximal electric shock-induced seizures at 300 mg/kg, ip after 4 hrs; assay type: functional, organism-based; set-up: dose 300 mg/kg; procedure, shortened: as §3
Rattus norvegicus [17] = assay: Anticonvulsant activity in rat assessed as protection against maximal electric shock-induced seizures at 30 mg/kg, po after 0.25 hrs; assay type: functional, organism-based; set-up: dose 30 mg/kg
Procedure, shortened: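 MES test in rats dosed orally at 30 mg/kg as a suspension in 0.5% methylcellulose, read at 0.25–4 h. Four rats per time point; result is protected/tested.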

Rattus norvegicus [18] = assay: Neurotoxicity in rat assessed as neurological deficit at 30 mg/kg, po after 1 hr […]; assay type: toxicity, organism-based; set-up: dose 30 mg/kg, route oral; conditions: in vivo; procedure, shortened: as §1
Mus musculus [19] = assay: Anticonvulsant activity against subcutaneous pentylenetetrazole-induced seizures in mouse at 100 mg/kg, ip after 4 hrs; assay type: functional, organism-based; set-up: dose 100 mg/kg; procedure, shortened: as §2
Mus musculus [20] = assay: Anticonvulsant activity against subcutaneous pentylenetetrazole-induced seizures in mouse at 30 mg/kg, ip after 4 hrs; assay type: functional, organism-based; set-up: dose 30 mg/kg; procedure, shortened: as §2
Mus musculus [21] = assay: Anticonvulsant activity against subcutaneous pentylenetetrazole-induced seizures in mouse at 30 mg/kg, ip after 0.5 hrs; assay type: functional, organism-based; set-up: dose 30 mg/kg; procedure, shortened: as §2
Mus musculus [22] = assay: Neurotoxicity in mouse assessed as inability to maintain equilibrium on rotarod at 30 mg/kg, ip after 4 hrs by rotarod test; assay type: toxicity, organism-based; set-up: dose 30 mg/kg, route intraperitoneal; conditions: in vivo; procedure, shortened: as §4
Mus musculus [23] = assay: Neurotoxicity in mouse assessed as inability to maintain equilibrium on rotarod at 100 mg/kg, ip after 0.5 hrs by rotarod test; assay type: toxicity, organism-based; set-up: dose 100 mg/kg, route intraperitoneal; conditions: in vivo; procedure, shortened: as §4
Mus musculus [24] = assay: Neurotoxicity in mouse assessed as inability to maintain equilibrium on rotarod at 300 mg/kg, ip after 0.5 hrs by rotarod test; assay type: toxicity, organism-based; set-up: dose 300 mg/kg, route intraperitoneal; conditions: in vivo; procedure, shortened: as §4
N1E-115 = assay: Blockade of voltage-gated sodium channel in mouse N1E-115 cells assessed as stimulation at 100 umol at -90 mV holding potential by whole-cell patch clamp electrophysiological assay relative to control; assay type: cell-based
Procedure, shortened: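 Whole-cell patch clamp with borosilicate glass electrodes on single cultured N1E-115 neuroblastoma cells. Compound at 100 µmol, holding potential -90 mV. Voltage-dependent sodium current expressed as % of control stimulation (no compound). Results from 5–8 cells averaged with SEM; significance by Student's t-test.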

Cc1cccc(C)c1OCC(=O)N[C@@H]1CCCC[C@H]1O.O=C(O)C(O)C(O)C(=O)O
Activity (Rattus norvegicus [1]): Non-toxic | Activity (Mus musculus [2]): inactive | Activity (Mus musculus [3]): Active | Activity (Mus musculus [4]): inactive | Activity (Mus musculus [5]): Non-toxic | Activity (Mus musculus [6]): inactive | Activity (Rattus norvegicus [7]): Non-toxic | Activity (Mus musculus [8]): inactive | Activity (Mus musculus [9]): inactive | Activity (Rattus norvegicus [10]): Non-toxic | Activity (Mus musculus [11]): inactive | Activity (Mus musculus [12]): inactive | Activity (Rattus norvegicus [13]): Non-toxic | Activity (Mus musculus [14]): Non-toxic | Activity (Mus musculus [15]): Non-toxic | Activity (Mus musculus [16]): inactive | Activity (Rattus norvegicus [17]): inactive | Activity (Rattus norvegicus [18]): Non-toxic | Activity (Mus musculus [19]): inactive | Activity (Mus musculus [20]): inactive | Activity (Mus musculus [21]): inactive | Activity (Mus musculus [22]): Non-toxic

Cc1cccc(C)c1OCC(=O)N[C@@H]1CCCC[C@@H]1O
Activity (Mus musculus [2]): inactive | Activity (Mus musculus [3]): Active | Activity (Mus musculus [5]): Non-toxic | Activity (Mus musculus [6]): inactive | Activity (Mus musculus [23]): Non-toxic | Activity (Mus musculus [8]): inactive | Activity (Mus musculus [9]): inactive | Activity (Mus musculus [11]): inactive | Activity (Mus musculus [12]): inactive | Activity (Mus musculus [14]): Non-toxic | Activity (Mus musculus [15]): Non-toxic | Activity (Mus musculus [16]): inactive | Activity (Mus musculus [19]): inactive | Activity (Mus musculus [20]): inactive | Activity (Mus musculus [24]): Non-toxic | Activity (Mus musculus [21]): inactive | Activity (Mus musculus [22]): Non-toxic

Cc1cccc(C)c1OCC(=O)N[C@H]1CCCC[C@H]1O
Activity (Mus musculus [2]): inactive | Activity (Mus musculus [3]): Active | Activity (Mus musculus [5]): Non-toxic | Activity (Mus musculus [6]): inactive | Activity (Mus musculus [23]): Non-toxic | Activity (Mus musculus [8]): inactive | Activity (Mus musculus [9]): Active | Activity (Mus musculus [11]): inactive | Activity (Mus musculus [12]): inactive | Activity (Mus musculus [14]): Non-toxic | Activity (Mus musculus [15]): Non-toxic | Activity (Mus musculus [16]): inactive | Activity (Mus musculus [19]): inactive | Activity (Mus musculus [20]): inactive | Activity (Mus musculus [21]): inactive | Activity (Mus musculus [22]): Non-toxic

NC(=O)N1c2ccccc2C=Cc2ccccc21
Activity (N1E-115): 78%
